Holding throughout (test): UV-Vis spectral titration
Common to all, as to assay type: binding

Data set [1] deals with CYP3A4 (Homo sapiens, UniProt P08684, F213S/S18F). A digest of the protocol: (§1)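 Human CYP3A4 (NF-14 construct, C-terminal pentahistidine tag, pCWori+ vector), wild type or F213 mutant, was incorporated into POPC Nanodiscs. The enzyme at 1-2 µM was titrated at 37 °C with test compound added in methanol (final methanol <1.5%), and UV-Vis spectra were read for the heme high-spin shift. Mixed titrations kept a fixed 1:12 steroid:second-substrate molar ratio.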
Chain of CYP3A4 (Homo sapiens, UniProt P08684, F213S/S18F) (P08684 13-503 S18F/F213S limits assumed): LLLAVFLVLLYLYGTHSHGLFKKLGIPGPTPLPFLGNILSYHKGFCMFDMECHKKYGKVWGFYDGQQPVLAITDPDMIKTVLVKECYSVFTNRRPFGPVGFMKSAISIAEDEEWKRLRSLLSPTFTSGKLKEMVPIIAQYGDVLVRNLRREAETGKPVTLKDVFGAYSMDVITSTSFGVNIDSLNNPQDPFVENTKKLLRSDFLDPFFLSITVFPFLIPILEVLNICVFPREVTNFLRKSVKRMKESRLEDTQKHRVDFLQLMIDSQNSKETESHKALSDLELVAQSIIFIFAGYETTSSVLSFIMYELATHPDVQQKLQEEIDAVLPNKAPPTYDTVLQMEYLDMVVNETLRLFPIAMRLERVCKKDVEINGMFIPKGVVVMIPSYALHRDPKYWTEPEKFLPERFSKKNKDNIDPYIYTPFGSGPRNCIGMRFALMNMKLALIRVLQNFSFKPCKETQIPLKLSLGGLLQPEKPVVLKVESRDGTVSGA

Data set [2] deals with CYP3A4 (Homo sapiens, UniProt P08684, F213Y/S18F). A digest of the protocol: as §1
Chain of CYP3A4 (Homo sapiens, UniProt P08684, F213Y/S18F) (P08684 13-503 S18F/F213Y limits assumed): as the sequence (P08684 13-503 S18F/F213S limits assumed) above, with S201Y counted along it
For data set [3], the target named is CYP3A4 (Homo sapiens, UniProt P08684, F213A/S18F). A digest of the protocol: as §1
Chain of CYP3A4 (Homo sapiens, UniProt P08684, F213A/S18F) (P08684 13-503 S18F/F213A limits assumed): as the sequence (P08684 13-503 S18F/F213S limits assumed) above, with S201A counted along it
Data set [4] has as its target CYP3A4 (Homo sapiens, UniProt P08684, S18F). A digest of the protocol:
as §1

Chain of CYP3A4 (Homo sapiens, UniProt P08684, S18F) (P08684 13-503 S18F limits assumed): as the sequence (P08684 13-503 S18F/F213S limits assumed) above, with S201F counted along it

For `CC(=O)[C@H]1CC[C@H]2[C@@H]3CCC4=CC(=O)CC[C@]4(C)[C@H]3CC[C@]12C` [progesterone], the Kd (as a rule, the constant that tells how readily two partners part at equilibrium) was 24.2 µM on CYP3A4 [1], 21.8 µM at CYP3A4 [2], 24.3 µM at CYP3A4 [3] and 31 µM on CYP3A4 [4].

Source of the values: publication PMC7003538 (Biochemistry, 2019).
